From ChEMBL document CHEMBL1156446, “c-Src protein kinase inhibitors block assembly and maturation of dengue virus” (Proc Natl Acad Sci U S A, 2007)
The source made the active and inactive calls. The rule behind the calls is not given here.

Assays:
Dengue virus [1] = experiment: Antiviral activity against Dengue virus infected in african green monkey Vero cells administered after viral challenge after 3 days by viral plaque assay; assay type: functional, organism-based
How it was run: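 Cells were seeded at 1 × 10^4 per well and infected with DENV at moi 1. Protein kinase inhibitors were then added at two noncytotoxic concentrations, set beforehand by MTT assay in Vero cells. After 3 days, infectious yield in the supernatant was titrated by plaque assay. Activity was called at ≥five-fold (0.7 log) titer decrease.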

Dengue virus [2] = experiment: Antiviral activity against Dengue virus infected in african green monkey Vero cells administered before viral challenge after 3 days by viral plaque assay; assay type: functional, organism-based
How it was run: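 Monolayers seeded at 1 × 10^4 cells per well were pretreated for 180 min at 37°C with inhibitor at two noncytotoxic concentrations. They were then inoculated with DENV at moi 1 for 60 min at 37°C. Supernatant harvested 3 days postinfection was titrated by plaque assay. Activity was called at ≥five-fold (0.7 log) titer decrease.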

dengue virus type 2 [3] = experiment: Antiviral activity against Dengue virus 2 NGC infected in african green monkey Vero cells after 3 days by immunofluorescence assay; assay type: functional, organism-based; conditions: 72 h
How it was run: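 DENV2 NGC was adsorbed to Vero monolayers at moi 1 for 60 min at 37°C with 5% CO2, then washed with PBS. Inhibitor was added at 0.02–10 μM final in 0.25% DMSO and incubated for 3 days. Cells were fixed and stained with anti-E mAb, FITC secondary and DAPI. Infected cells were counted in four automated-microscope fields per well and compared with DMSO-treated infected wells. IC50 came from nonlinear regression.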

Dengue virus [4] = experiment: Inhibition of viral spread in Dengue virus-infected human Huh7 cells assessed as accumulation of viral envelope protein within perinuclear region at 2.5 uM after 6 days by immunofluorescence assay relative to control; assay type: functional, organism-based; conditions: Huh-7
How it was run: (§1)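 Vero, Huh-7 or C6/36 cells were infected with DENV2 at moi 1 and then treated with 2.5 μM inhibitor or DMSO. Cells were fixed at days 4, 5 and 6 postinfection and stained for envelope protein by immunofluorescence. Envelope localization, including perinuclear accumulation, and infection of surrounding cells were compared with the DMSO control.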

Dengue virus [5] = experiment: Inhibition of viral spread in Dengue virus-infected african green monkey Vero cells assessed as accumulation of viral envelope protein within perinuclear region at 2.5 uM after 6 days by immunofluorescence assay relative to control; assay type: functional, organism-based; how it was run: as §1
Dengue virus [6] = experiment: Inhibition of viral spread in Dengue virus-infected human Huh7 cells assessed as accumulation of viral envelope protein within perinuclear region at 2.5 uM after 5 days by immunofluorescence assay relative to control; assay type: functional, organism-based; conditions: Huh-7; how it was run: as §1
dengue virus type 2 [7] = experiment: Antiviral activity against Dengue virus 2 infected in asian tiger mosquito C6/36 cells; assay type: functional, organism-based
How it was run: (§2)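 Vero, Huh-7 or C6/36 cells were infected with DENV2 at moi 1. Inhibitor was then added at noncytotoxic concentrations of 50 nM–5 μM for three days. Virus titer in the culture supernatant was measured by plaque assay.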

Dengue virus [8] = experiment: Inhibition of viral spread in Dengue virus-infected human Huh7 cells assessed as accumulation of viral envelope protein within perinuclear region at 2.5 uM after 4 days by immunofluorescence assay relative to control; assay type: functional, organism-based; conditions: Huh-7; how it was run: as §1
Dengue virus [9] = experiment: Inhibition of viral spread in Dengue virus-infected asian tiger mosquito C6/36 cells assessed as accumulation of viral envelope protein within perinuclear region at 2.5 uM after 5 days by immunofluorescence assay relative to control; assay type: functional, organism-based; how it was run: as §1
dengue virus type 2 [10] = experiment: Antiviral activity against Dengue virus 2 infected in african green monkey Vero cells; assay type: functional, organism-based; how it was run: as §2
dengue virus type 2 [11] = experiment: Antiviral activity against Dengue virus 2 infected in human Huh7 cells; assay type: functional, organism-based; conditions: Huh-7; how it was run: as §2
Dengue virus [12] = experiment: Inhibition of viral spread in Dengue virus-infected african green monkey Vero cells assessed as accumulation of viral envelope protein within perinuclear region at 2.5 uM after 4 days by immunofluorescence assay relative to control; assay type: functional, organism-based; how it was run: as §1
Dengue virus [13] = experiment: Inhibition of viral spread in Dengue virus-infected african green monkey Vero cells assessed as accumulation of viral envelope protein within perinuclear region at 2.5 uM after 5 days by immunofluorescence assay relative to control; assay type: functional, organism-based; how it was run: as §1
Dengue virus [14] = experiment: Inhibition of viral spread in Dengue virus-infected asian tiger mosquito C6/36 cells assessed as accumulation of viral envelope protein within perinuclear region at 2.5 uM after 6 days by immunofluorescence assay relative to control; assay type: functional, organism-based; how it was run: as §1
Dengue virus [15] = experiment: Inhibition of viral spread in Dengue virus-infected asian tiger mosquito C6/36 cells assessed as accumulation of viral envelope protein within perinuclear region at 2.5 uM after 4 days by immunofluorescence assay relative to control; assay type: functional, organism-based; how it was run: as §1
dengue virus type 1 = experiment: Antiviral activity against Dengue virus 1 Hawaii infected in african green monkey Vero cells; assay type: functional, organism-based
dengue virus type 3 = experiment: Antiviral activity against Dengue virus 3 H87 infected in african green monkey Vero cells; assay type: functional, organism-based
dengue virus type 2 [16] = experiment: Inhibition of Dengue virus 2 assembly in african green monkey Vero cells assessed as virus-induced membrane structures at 2.5 uM after 4 days postinfection by electron microscopy; assay type: functional, organism-based
How it was run: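 DENV2-infected Vero cells were treated with 2.5 μM inhibitor, with DMSO-treated infected cells and DMSO-treated mock-infected cells as controls. At 4 days postinfection, cells were fixed in 2.5% glutaraldehyde plus 2.0% paraformaldehyde at 4°C for 24 h. Samples were embedded, sectioned and examined by transmission electron microscopy for virus particles and virus-induced membranes.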

[17] = Inhibition of PDGFR
Modoc virus = experiment: Antiviral activity against Modoc virus M544 infected in african green monkey Vero cells; assay type: functional, organism-based
[18] = Inhibition of p38 MAPK
dengue virus type 4 = experiment: Antiviral activity against Dengue virus 4 H241 infected in african green monkey Vero cells; assay type: functional, organism-based
Poliovirus 1 = experiment: Antiviral activity against Poliovirus 1 infected in african green monkey Vero cells; assay type: functional, organism-based

SMILES: CCN(CC)CCNC(=O)c1c(C)[nH]c(/C=C2\C(=O)Nc3ccc(Cl)cc32)c1C
- Activity (Dengue virus [1]): Active

SMILES: Cc1ccc(Nc2nccc(-c3ccccc3)n2)cc1F
- Activity (Dengue virus [2]): Active

SMILES: CNc1ncc2c(n1)N(C)C(=O)N(c1cc(NC(=O)c3cc(-n4cnc(C)c4)cc(C(F)(F)F)c3)ccc1C)C2
- Activity (Dengue virus [2]): Active
- Activity (Dengue virus [1]): Active

SMILES: COc1c(C)c2c(c(O)c1C/C=C(\C)CCC(=O)O)C(=O)OC2 [MYCOPHENOLIC ACID]
- EC50 (dengue virus type 2 [3]): 5.7 µM

SMILES: O=C1Cc2c([nH]c3ccc(Br)cc23)-c2ccccc2N1
- Activity (Dengue virus [1]): Active

SMILES: O=S(=O)(c1cccc2c(I)cccc12)N1CCCNCC1
- Activity (Dengue virus [1]): Active

SMILES: Cn1cc(/C=C2\C(=O)Nc3ccc(S(N)(=O)=O)cc32)c2ccccc21
- Activity (Dengue virus [2]): Active
- Activity (Dengue virus [1]): Active

SMILES: CN1CCN(CCOc2cc(OC3CCOCC3)c3c(Nc4c(Cl)ccc5c4OCO5)ncnc3c2)CC1
- Activity (Dengue virus [4]): Active
- Activity (Dengue virus [5]): Active
- Activity (Dengue virus [6]): Active
- Activity (dengue virus type 2 [7]): Dose-dependent effect
- Activity (Dengue virus [8]): Active
- Activity (Dengue virus [9]): Active
- Activity (dengue virus type 2 [10]): Dose-dependent effect
- Activity (dengue virus type 2 [11]): Dose-dependent effect
- Activity (Dengue virus [12]): Active
- Activity (Dengue virus [13]): Active
- Activity (Dengue virus [14]): Active
- Activity (Dengue virus [15]): Active
- Activity (Dengue virus [1]): Active

SMILES: Cc1ccc(NC(=O)c2ccc(CN3CCN(C)CC3)cc2)cc1Nc1nccc(-c2cccnc2)n1
- Activity (Dengue virus [2]): Active

SMILES: CC(C)(C)c1nc2c3ccc(F)cc3c3c(=O)[nH]ccc3c2[nH]1
- Activity (Dengue virus [2]): Active

SMILES: COc1cc2ncnc(Nc3ccc(Oc4ccccc4)cc3)c2cc1OC
- Activity (Dengue virus [2]): Active
- Activity (Dengue virus [1]): Active

SMILES: O=C(O)c1cc(N(Cc2ccccc2O)Cc2cc(O)ccc2O)ccc1O
- Activity (Dengue virus [1]): Active

SMILES: Cc1nc(Nc2ncc(C(=O)Nc3c(C)cccc3Cl)s2)cc(N2CCN(CCO)CC2)n1 [DASATINIB]
- Activity (dengue virus type 1): Dose-dependent effect
- Activity (Dengue virus [4]): Active
- Activity (Dengue virus [5]): Active
- Activity (dengue virus type 3): Dose-dependent effect
- Activity (Dengue virus [6]): Active
- Activity (dengue virus type 2 [7]): Dose-dependent effect
- Activity (Dengue virus [8]): Active
- Activity (dengue virus type 2 [16]): Active
- IC50 [17]: 28 nM
- Activity (Dengue virus [9]): Active
- Activity (dengue virus type 2 [10]): Dose-dependent effect
- Activity (dengue virus type 2 [11]): Dose-dependent effect
- Activity (Dengue virus [12]): Active
- Activity (Dengue virus [13]): Active
- Activity (Modoc virus): Dose-dependent effect
- IC50 [18]: 100 nM
- Activity (Dengue virus [14]): Active
- Activity (Dengue virus [15]): Active
- Activity (dengue virus type 4): Dose-dependent effect
- Activity (Dengue virus [1]): Active
- Activity (Poliovirus 1): inactive

SMILES: Brc1c(Br)c(Br)c2[nH]nnc2c1Br
- Activity (Dengue virus [2]): Active
- Activity (Dengue virus [1]): Active

SMILES: NC(=O)c1cccc(-c2cc(Nc3ccc(OC(F)(F)F)cc3)ncn2)c1
- Activity (Dengue virus [2]): Active
- Activity (Dengue virus [1]): Active

SMILES: O=C(O)c1cc(NCc2cc(O)ccc2O)ccc1O
- Activity (Dengue virus [1]): Active

SMILES: N#C/C(=C\c1ccc(O)c(O)c1)C(N)=O
- Activity (Dengue virus [1]): Active

SMILES: COc1cc2ncnc(Nc3cccc(Br)c3)c2cc1OC
- Activity (Dengue virus [1]): Active
